Laboratory results: ChEMBL document CHEMBL4177580, “New 5-HT1A, 5HT2A and 5HT2C receptor ligands containing a picolinic nucleus: Synthesis, in vitro and in vivo pharmacological evaluation” (Bioorg Med Chem, 2017)
The source made the active and inactive calls.

Legend:
Mus musculus [1] = test: Toxicity in Swiss albino mouse assessed as reduction in spontaneous locomotor activity at 30 mg/kg, ip dosed 60 mins before test and measured after 6 mins; assay type: organism-based; details: in vivo, 0.1 h
In short: (§1)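 Spontaneous locomotion: mice dosed i.p. 60 min before being placed individually in an actometer for 30 min. Distance travelled read at 6 and 30 min. Cages cleaned with 70% ethanol between animals. One-way ANOVA with Dunnett's; mean ± SEM of one experiment.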

Mus musculus [2] = test: Induction of hypothermia in Swiss albino mouse assessed as reduction in body temperature at 15 mg/kg, ip measured after 120 mins post dose; assay type: functional, organism-based
In short: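 Normothermic male Swiss mice; rectal thermistor readings over 180 min. Baseline is the mean of readings 60 and 30 min before dosing; readings at 30, 60, 90, 120 min post-injection; Δt = tf − ti. Test compounds i.p. (DMSO/methylcellulose); 8-OH-DPAT (5 mg/kg) and WAY 100635 (0.1 mg/kg) s.c. in water. Two-way ANOVA, Bonferroni.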

[3] = target: T1, Adrenergic receptor alpha-1 (Rattus norvegicus, UniProt P15823+P23944+P43140); test: Displacement of [3H]prazosin from adrenergic alpha1 receptor in rat cerebral cortex
T1 sequence (P15823 whole entry): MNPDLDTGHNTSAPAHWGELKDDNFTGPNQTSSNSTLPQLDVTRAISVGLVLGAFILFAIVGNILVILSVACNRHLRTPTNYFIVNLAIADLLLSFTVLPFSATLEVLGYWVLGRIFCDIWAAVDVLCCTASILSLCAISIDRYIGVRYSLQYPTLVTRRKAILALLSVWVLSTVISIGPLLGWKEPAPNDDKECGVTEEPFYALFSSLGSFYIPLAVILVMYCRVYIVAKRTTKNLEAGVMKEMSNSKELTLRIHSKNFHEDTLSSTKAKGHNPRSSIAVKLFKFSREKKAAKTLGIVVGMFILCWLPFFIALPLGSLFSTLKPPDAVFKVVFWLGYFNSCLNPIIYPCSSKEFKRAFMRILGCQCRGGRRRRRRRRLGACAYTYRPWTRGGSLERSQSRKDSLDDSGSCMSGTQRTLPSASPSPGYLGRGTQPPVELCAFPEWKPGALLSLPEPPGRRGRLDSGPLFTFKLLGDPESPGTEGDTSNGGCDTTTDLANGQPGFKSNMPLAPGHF
T1 sequence (P23944 whole entry): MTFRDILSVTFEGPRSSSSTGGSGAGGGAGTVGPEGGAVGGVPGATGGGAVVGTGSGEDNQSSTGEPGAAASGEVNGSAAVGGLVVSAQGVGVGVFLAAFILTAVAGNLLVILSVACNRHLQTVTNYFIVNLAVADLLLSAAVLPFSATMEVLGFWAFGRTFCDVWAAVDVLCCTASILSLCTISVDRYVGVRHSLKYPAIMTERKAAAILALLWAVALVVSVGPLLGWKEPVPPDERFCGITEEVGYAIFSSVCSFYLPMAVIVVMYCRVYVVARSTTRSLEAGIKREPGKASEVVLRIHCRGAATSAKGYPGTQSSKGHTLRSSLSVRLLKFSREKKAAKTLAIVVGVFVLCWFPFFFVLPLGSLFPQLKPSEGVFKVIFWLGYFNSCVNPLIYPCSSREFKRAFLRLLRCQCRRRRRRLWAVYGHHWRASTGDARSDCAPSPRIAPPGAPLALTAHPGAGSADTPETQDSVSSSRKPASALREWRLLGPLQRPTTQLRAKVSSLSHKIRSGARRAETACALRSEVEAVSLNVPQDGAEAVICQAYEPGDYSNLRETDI
T1 sequence (P43140 whole entry): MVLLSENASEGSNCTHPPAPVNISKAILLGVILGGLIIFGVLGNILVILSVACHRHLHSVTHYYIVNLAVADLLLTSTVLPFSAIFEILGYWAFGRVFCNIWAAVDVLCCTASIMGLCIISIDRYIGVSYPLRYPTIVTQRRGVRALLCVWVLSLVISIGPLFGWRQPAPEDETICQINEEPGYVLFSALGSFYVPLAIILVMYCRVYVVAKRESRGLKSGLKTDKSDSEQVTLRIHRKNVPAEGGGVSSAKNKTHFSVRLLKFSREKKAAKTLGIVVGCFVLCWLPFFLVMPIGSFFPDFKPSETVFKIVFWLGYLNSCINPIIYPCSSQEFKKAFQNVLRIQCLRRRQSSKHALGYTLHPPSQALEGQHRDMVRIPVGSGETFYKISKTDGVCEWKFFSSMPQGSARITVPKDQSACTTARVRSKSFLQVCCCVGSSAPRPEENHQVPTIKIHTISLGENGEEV

Mus musculus [4] = test: Toxicity in Swiss albino mouse assessed as reduction in spontaneous locomotor activity at 60 mg/kg, ip dosed 60 mins before test and measured after 30 mins; assay type: organism-based; details: in vivo, 0.5 h; in short: as §1
Mus musculus [5] = test: Toxicity in Swiss albino mouse assessed as reduction in spontaneous locomotor activity at 15 mg/kg, ip dosed 60 mins before test and measured after 30 mins; assay type: organism-based; details: in vivo, 0.5 h; in short: as §1
Mus musculus [6] = test: Toxicity in Swiss albino mouse assessed as reduction in spontaneous locomotor activity at 30 mg/kg, ip dosed 60 mins before test and measured after 30 mins; assay type: organism-based; details: in vivo, 0.5 h; in short: as §1
Mus musculus [7] = test: Toxicity in Swiss albino mouse assessed as induction of impairment of motor coordination by measuring reduction in time spent on rota-rod at 60 mg/kg, ip dosed 60 mins before test by rotarod test; assay type: organism-based; details: in vivo, 1 h
In short: (§2)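 Rotarod in male Swiss mice, i.p. dosing 60 min pre-test: impairment is inability to stay 1 min on a rod turning at 18 rpm, after 3 days of daily training. Mean ± SEM of 2 independent experiments; one-way ANOVA with Dunnett's.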

Mus musculus [8] = test: Toxicity in Swiss albino mouse assessed as effect on motor coordination at 1.875 to 7.5 mg/kg, ip dosed 60 mins before test by Chimney test; assay type: organism-based; details: in vivo, 1 h, in the assay text read “3.75 to 60 mg/kg” for “1.875 to 7.5 mg/kg”
In short: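 Chimney test in male Swiss mice after i.p. dosing 60 min earlier: impairment defined as failure to climb backwards up a tube (3 cm inner diameter, 25 cm long) within 60 s. Animals pre-trained once daily for 3 days. One-way ANOVA with Dunnett's.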

Mus musculus [9] = test: Antidepressant-like activity in Swiss albino mouse assessed as reduction in immobility time at 1.875 mg/kg, ip dosed 1 hr before test by forced swimming test; assay type: functional, organism-based
In short: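 Male Swiss albino mice (18–24 g), compound i.p. in 0.1% DMSO/0.5% methylcellulose 1 h pre-test. Porsolt swim: cylinder 25 cm high, 10 cm diameter, 10 cm water at 23–25°C, 6 min session; immobility scored over last 4 min. Blind observer; one-way ANOVA with Dunnett's; mean ± SEM.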

Mus musculus [10] = test: Toxicity in Swiss albino mouse assessed as reduction in spontaneous locomotor activity at 60 mg/kg, ip dosed 60 mins before test and measured after 6 mins; assay type: organism-based; details: in vivo, 0.1 h; in short: as §1
Mus musculus [11] = test: Toxicity in Swiss albino mouse assessed as reduction in spontaneous locomotor activity at 1.875 mg/kg, ip dosed 60 mins before test; assay type: organism-based; details: in vivo, 1 h; in short: as §1
Mus musculus [12] = test: Toxicity in Swiss albino mouse assessed as induction of impairment of motor coordination by measuring reduction in time spent on rota-rod at 30 mg/kg, ip dosed 60 mins before test by rotarod test; assay type: organism-based; details: in vivo, 1 h; in short: as §2
D(2) dopamine receptor = D(2) dopamine receptor (Homo sapiens, UniProt P14416); test: Displacement of [3H]methyl-spiperone from human recombinant dopamine D2 receptor expressed in HEK293 cells; assay type: cell-based
Sequence of D(2) dopamine receptor (P14416 whole entry): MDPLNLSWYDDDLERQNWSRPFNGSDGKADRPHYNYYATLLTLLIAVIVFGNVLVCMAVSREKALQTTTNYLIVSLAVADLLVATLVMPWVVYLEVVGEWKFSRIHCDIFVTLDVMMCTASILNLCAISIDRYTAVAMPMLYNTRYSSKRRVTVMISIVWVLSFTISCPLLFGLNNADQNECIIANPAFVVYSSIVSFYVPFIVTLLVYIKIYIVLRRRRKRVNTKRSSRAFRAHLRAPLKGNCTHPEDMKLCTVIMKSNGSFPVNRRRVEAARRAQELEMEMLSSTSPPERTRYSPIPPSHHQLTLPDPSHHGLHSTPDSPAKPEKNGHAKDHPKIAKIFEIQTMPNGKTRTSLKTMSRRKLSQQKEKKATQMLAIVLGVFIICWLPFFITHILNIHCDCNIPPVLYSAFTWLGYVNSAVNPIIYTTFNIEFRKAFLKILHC

Mus musculus [13] = test: Anxiolytic-like activity in Swiss albino mouse assessed as increase in time spent in open arms at 1.875 to 7.5 mg/kg measured for 5 mins test period by elevated plus maze test; assay type: functional, organism-based

In the case of `O=C(NCCN1CCN(c2ccc(Cl)cc2)CC1)c1ccccn1`, the Activity (Mus musculus [1]) is reported as “Toxic”, the Activity (Mus musculus [2]) is reported as “Active” and the Ki [3] is reported as 76 nM. The Activity (Mus musculus [4]) was “Toxic”, the Activity (Mus musculus [5]) was “Toxic” and the Activity (Mus musculus [6]) was “Toxic”. The Activity (Mus musculus [7]) was “Toxic”, the Activity (Mus musculus [8]) was “Non-Toxic” and the Activity (Mus musculus [9]) was “Active”. The Activity (Mus musculus [10]) was “Toxic”, the Activity (Mus musculus [11]) was “Non-Toxic” and the Activity (Mus musculus [12]) was “Toxic”. The Ki (D(2) dopamine receptor) was 2300 nM and the Activity (Mus musculus [13]) was “Active”.
